Screening results (PubChem)
T cruzi inh: inhibitors of intracellular T. cruzi growth, primary screen, luminescence, NIH3T3 host cells; T. cruzi beta-gal in NIH3T3, 90 h; inhibition, % (test concentration not listed); actives 1.4% (n = 300,000); AID 1885, 2009;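 active means mean inhibition across valid replicates above about 55%, limit read from the data; inconclusive means mean below that limit but half or more replicates reach it; inactive means mean below it, under half of replicates reach it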;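 further: signal also drops with host cell toxicity which is not excluded here; higher percent means less beta-gal luminescence so fewer parasites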
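Incubation – ≥90 h infection period, 3 h prior cell attachment · System – NIH/3T3 fibroblasts plus reporter T. cruzi · Doses – compound pinned at 50 nL/well, DMSO · Read-out basis – percent inhibition of parasite-derived β-gal signal · Signal – luminescent β-galactosidase signal after 60 min lysis · Also added – 5000 T. cruzi trypomastigotes/well · Medium – Low-serum DMEM with 2% FBS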
aSyn UTR inh: MLPCN primary screen, SNCA 5' untranslated region. alpha-synuclein 5'UTR reporter, inhibitor activity. inhibition, % (tested at 7.5 µM). actives 0.82% (n = 300,000). AID 1813, 2009; in the data active means inhibition above about 60%; inconclusive means no clear call, values can overlap the other calls;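 further: H4 neuroglioblastoma cells stably carrying SNCA 5'UTR luciferase fusion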
Mdm2-MdmX inh: inhibitors of human Mdm2-MdmX association, primary screen, cell-based, luminescence, split luciferase, SaOS-2, uHTS. Protein Mdm4 (Homo sapiens) + E3 ubiquitin-protein ligase Mdm2 (Homo sapiens), …. actives 3% (n = 330,000). SaOS-2 split-luciferase Mdm2/MdmX complementation. inhibition, % at 8 µM;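 active means inhibition of at least 50% at 8 µM in the primary screen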
Target sequence (O15151 whole entry, looked up): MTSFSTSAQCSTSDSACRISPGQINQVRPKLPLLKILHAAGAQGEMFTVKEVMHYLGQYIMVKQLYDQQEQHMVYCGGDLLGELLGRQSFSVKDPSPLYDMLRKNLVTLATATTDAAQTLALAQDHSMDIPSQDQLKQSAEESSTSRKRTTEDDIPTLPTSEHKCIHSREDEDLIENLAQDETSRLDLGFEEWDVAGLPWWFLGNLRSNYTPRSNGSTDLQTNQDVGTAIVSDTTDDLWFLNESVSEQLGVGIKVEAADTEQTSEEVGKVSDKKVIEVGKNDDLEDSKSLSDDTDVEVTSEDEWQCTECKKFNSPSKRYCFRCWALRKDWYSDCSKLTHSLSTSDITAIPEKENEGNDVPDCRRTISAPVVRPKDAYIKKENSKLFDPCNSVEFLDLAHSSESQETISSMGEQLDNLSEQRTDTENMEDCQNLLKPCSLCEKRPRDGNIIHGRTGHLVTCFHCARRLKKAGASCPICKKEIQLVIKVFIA
Target sequence (Q00987 whole entry, looked up): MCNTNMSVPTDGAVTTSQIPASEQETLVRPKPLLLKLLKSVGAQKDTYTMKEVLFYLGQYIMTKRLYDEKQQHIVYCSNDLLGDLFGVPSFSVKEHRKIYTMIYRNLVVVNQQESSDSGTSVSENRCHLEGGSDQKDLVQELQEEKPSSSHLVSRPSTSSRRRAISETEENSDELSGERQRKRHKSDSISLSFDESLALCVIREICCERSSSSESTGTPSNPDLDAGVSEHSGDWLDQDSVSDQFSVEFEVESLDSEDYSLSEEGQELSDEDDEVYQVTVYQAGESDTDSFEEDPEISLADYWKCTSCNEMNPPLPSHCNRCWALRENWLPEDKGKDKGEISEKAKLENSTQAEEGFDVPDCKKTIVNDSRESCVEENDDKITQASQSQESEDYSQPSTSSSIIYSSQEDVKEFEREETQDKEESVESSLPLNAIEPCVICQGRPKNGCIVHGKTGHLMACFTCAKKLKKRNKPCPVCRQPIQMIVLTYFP
CSC inhib: cancer stem cell viability inhibitors, primary screen, luminescence. cancer stem cell-like cells viability. inhibition, % at 7.5 µM. actives 1.1% (n = 300,000); in the data active means inhibition above about 75%; inconclusive means no clear call, values can overlap the other calls; tested in HMLE shEcad cells
SKKanGAS inh: S. pyogenes SKKanGAS growth inhibitors in kanamycin, primary screen, streptokinase expression inhibitor project, SKKanGAS strain, BacTiter-Glo luminescence | actives 1.3% (n = 300,000) | 6 h | inhibition, % at 7.5 µM;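 active means mean replicate score, as percent of positive control median, at least 50; inconclusive means mean below 50 but one replicate at or above 50; inactive means mean and every replicate below 50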;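 further: strain carries kanamycin resistance gene driven by streptokinase promoter and grows in 40 µg/ml kanamycin; loss of luminescence reflects streptokinase promoter inhibition or plain growth inhibition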
Each line names hits and unclear results; the compound was inactive in the other large screens. A selection: hits, their analogues and other compounds. The true share with any hit is near 5.4%.

CC(C)Oc1cccc(C(=O)C2CCCN(Cc3cnc(N4CCOCC4)s3)C2)c1 (centres undefined)	T cruzi inh 59
Cc1cc(Sc2nc(N)ncc2[N+](=O)[O-])ncn1	T cruzi inh 61
Cc1cc(O)c(Sc2ncn[nH]2)cc1NS(=O)(=O)c1ccc(Cl)cc1	none (no result: T cruzi inh, aSyn UTR inh, CSC inhib, SKKanGAS inh)
O=C(c1cc(-c2ccc(O)cc2)on1)N1CCN(c2ccccc2)CC1	CSC inhib 104
CN(C)Cc1ccccc1Sc1ccc2c(c1)CCCC2	aSyn UTR inh 104
O=C(/C=C/c1c[nH]c2ccccc12)c1cccc2ccccc12	CSC inhib 87
O=C(c1ccc2c3n(nc2c1)-c1ccc(Cl)cc1CO3)N1CCOCC1	none
O=C1[C@H]2[C@@H](c3ccc(Cl)cc3)N3C(=O)N(c4cccc(Br)c4)C(=O)[C@@]3(Cc3ccc(Cl)cc3)[C@H]2C(=O)N1C1CCCCC1	T cruzi inh 65
O=C(N/N=C1\CC2CC=CC12)c1ccc(Br)cc1 (centres undefined)	none
Cc1ccc(N=C2N=C(N)c3ccccc32)cc1C	none
CC(=O)NC[C@H]1CN(c2ccc(N3CCOCC3)c(F)c2)C(=O)O1	SKKanGAS inh 107
CCOc1cc(N2CCOCC2)c(OCC)cc1NC(=O)c1cnccn1	none (no result: T cruzi inh, aSyn UTR inh, SKKanGAS inh)
COc1cccc(/C=C/C(=O)OCC(=O)c2c[nH]c3ccccc23)c1	none (no result: T cruzi inh, aSyn UTR inh, CSC inhib, SKKanGAS inh)
CC(=O)N1c2ccccc2Sc2ccccc21	none
CCOC(=O)c1ccc(NC(=O)c2nc(SC)ncc2Cl)cc1	none
O=[N+]([O-])c1ccc(N/N=C/c2sc(N3CCOCC3)nc2-c2ccccc2)c(S(=O)(=O)Nc2ccc(Cl)cc2)c1	T cruzi inh 84, aSyn UTR inh 76 (no result: Mdm2-MdmX inh, CSC inhib)
NNc1nc(Nc2ccccc2)nc(Nc2ccccc2)n1	SKKanGAS inh 52
CC12CC3CC(C)(C1)CC(C(=O)N1CCN(C(=O)c4ccco4)CC1)(C3)C2	none
Cc1cc(C)nc(SCC(=O)c2ccc(O)c(O)c2)n1	none
O=C1C(Cl)=C(Nc2ccccc2)C(=O)c2ccccc21	T cruzi inh inconclusive, CSC inhib 111.7 (no result: Mdm2-MdmX inh)
O=C(N/N=C/c1ccccc1)c1cccc2ccccc12	none
CCOc1ccc(NC(=O)CC2C(=O)N(c3ccccc3)C(=O)N2CCc2cccs2)cc1 (centres undefined)	none
C#CCOCCOCCOCCNc1nc(N2CCN(C(=O)CCCCCCCCCCNC(=O)[C@H](CO)n3cc(CCCSC)nn3)CC2)nc(N2CCN(C(=O)CCCCCCCCCCNC(=O)[C@H](CO)n3cc(CCCSC)nn3)CC2)n1	none
Cc1cc(C(=O)N/N=C/c2ccc([N+](=O)[O-])cc2)c2ccccc2n1	none
CC(=O)c1ccc(C(=O)Nc2nnc(-c3ccc(Cl)cc3)o2)cc1	SKKanGAS inh 91
O=C(C1=C[C@H](c2csc3ccccc23)C[C@H](OCc2ccc(CO)cc2)O1)N1CCN(Cc2ccc3c(c2)OCO3)CC1	T cruzi inh 62
CC(C)(O)C#Cc1ccc(CN2CCCC(CO)(Cc3cccc(Cl)c3)C2)cc1 (centres undefined)	T cruzi inh 58
CC1(C)CC(N2CCCC2)=CC(=[N+]2CCCCC2)C1	T cruzi inh inconclusive
Cc1ccc(-n2c(C)cc(/C=C3\SC(=O)NC3=O)c2C)cc1	none
CCN(CC)CCN(C(=O)CCS(=O)(=O)c1ccccc1)c1nc2cc(OC)c(OC)cc2s1	none
CCC1(CC)NC(=O)N(CC(=O)OCC(=O)Nc2ccc(F)c(F)c2F)C1=O	none
C=CCNC(=O)O/N=C/c1csc([N+](=O)[O-])c1	T cruzi inh 57
CN(C1CCCCC1)S(=O)(=O)c1cn(C)c(=O)n(C)c1=O	none (no result: T cruzi inh, aSyn UTR inh, SKKanGAS inh)
CCC(=O)NC(C)c1cc(Cl)c2cccnc2c1O (centres undefined)	none (no result: T cruzi inh, aSyn UTR inh, SKKanGAS inh)
O=C(Nc1ccc(Cl)c(Cl)c1)C1CCCCC1	none (no result: T cruzi inh, aSyn UTR inh, SKKanGAS inh)
CCn1c(=O)n(CC)c2cc(N3CCCC3)c(NC(=O)c3ccccc3OC)cc21	none
O=C(O)c1cccc(NC2=C(Cl)C(=O)c3ccccc3C2=O)c1	T cruzi inh 63.7 (no result: Mdm2-MdmX inh, CSC inhib)
O=C(N/N=C/c1cc([N+](=O)[O-])ccc1Cl)c1cnccn1	aSyn UTR inh 81
CCOc1ncccc1C(=O)NC(C)CCc1ccccc1 (centres undefined)	none (no result: Mdm2-MdmX inh)
COc1ccc(Nc2ncnc3scc(-c4ccc(OC)cc4)c23)cc1	SKKanGAS inh 50
O=C(NCCCn1ccnc1)c1cccc(Cl)c1	none
CCOc1ccc(-n2c(C)cc(/C=C3/C(=N)N4C(=NC3=O)SN=C4S(C)(=O)=O)c2C)cc1	SKKanGAS inh 84
Cc1ccc(/C=N/Nc2nncc(-c3ccccc3)n2)o1	none (no result: CSC inhib)
COc1ccc2[nH]c3c(NCCC4=CCCCC4)ncnc3c2c1	T cruzi inh 87 (no result: Mdm2-MdmX inh, CSC inhib)
Cc1cc(C)c(S(=O)(=O)/N=C2/C=C(Sc3ncn[nH]3)C(=O)c3ccccc32)cc1C	CSC inhib 103 (no result: T cruzi inh, aSyn UTR inh, Mdm2-MdmX inh, SKKanGAS inh)
Nc1nc(N)c(C=Nc2ccc(Br)cc2)c(Nc2ccc(Br)cc2)n1	SKKanGAS inh 100
O=C(Nc1ccccn1)c1cc(-c2cccnc2)nc2ccc(Br)cc12	aSyn UTR inh 62
CSc1cccc(NC(=S)N(Cc2ccc(C)cc2)Cc2ccccn2)c1	T cruzi inh 55.3
O=[N+]([O-])c1ccc(O)c(/C=N/Nc2ccccn2)c1	aSyn UTR inh 95, CSC inhib 118 (no result: Mdm2-MdmX inh)
Cc1cc(/C=C2\SC(=S)NC2=O)c(C)n1-c1cccc(O)c1	SKKanGAS inh 81.5
O=C(NCC1CCCCC1)c1cc2ccccc2cc1O	CSC inhib 83
CC(NC(=O)c1cccs1)C1CCCO1 (centres undefined)	none
CCOc1ccc(-c2cc(CCCC(=O)NCCc3ccccc3)no2)cc1	aSyn UTR inh 62
CCOc1ccc(S(=O)(=O)N2CCCCC2)cc1NC(=O)CN1C(=O)NC(C)(c2ccc(C)cc2)C1=O (centres undefined)	none
COc1ccc(S(=O)(=O)N2CCC(C(=O)NCCCc3ccccc3)CC2)cc1	none
Cc1snc(S(=O)(=O)/C(C#N)=N/Nc2cccc(C(F)(F)F)c2)c1C#N	CSC inhib 88
COC(=O)c1ccc(CSc2n[nH]c(=S)s2)o1	SKKanGAS inh 63
CCCC(=O)c1ccc(N2CCOCC2)c(F)c1	none
COc1ccccc1CNC(=O)C(=O)NCC1CCCN1S(=O)(=O)c1cccs1 (centres undefined)	T cruzi inh 62
c1coc(CNc2nc3ccccc3s2)c1	none
CCn1ncc(CN2CCCC(C(=O)c3cccc(OC(C)C)c3)C2)c1C (centres undefined)	T cruzi inh 65
